Measurements from article PMC5436510 (Theranostics, 2017).
Square brackets hold non-standard residues; d marks the D form. Peptide text beside a SMILES is read from it.

Legend:
αvβ3 integrin = αvβ3 integrin (Homo sapiens, UniProt P05106+P06756); experiment: MicroScale Thermophoresis; type: binding
U87MG-tumor-bearing mice = experiment: In vivo antitumor study of peptide-Dox conjugates; set-up: species or system nude mice
How it was run: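 Female nude mice aged 6–7 weeks were inoculated s.c. in the axillary fossa with 1×10^7 U87MG cells. On day 7 they were split into five groups of 10. Saline, free Dox or peptide-Dox conjugates were given i.v. via the tail vein every other day for 7 doses, each equal to 5 mg/kg Dox. Body weight and caliper tumor volume, V = π/6·length·width², were recorded, along with survival.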

[1] = system: U87MG, MDA-MB-231, HepG2 and L02 cells; experiment: Transwell cell migration assay; type: cell-based, Human; settings: peptides 40μM for 24 h, transwell 12 hours
How it was run: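 Cells at 60–70% confluence in 6-well plates were exposed to peptides (40 μM) for 24 h. They were then detached and 5×10^5 cells placed in transwell upper chambers, in triplicate, over DMEM + 10% FBS. After 12 h, unmigrated cells were swabbed off. Membranes were fixed in methanol and stained with 0.1% crystal violet, 30 min each. The dye was eluted with 33% acetic acid and read at OD570. % migration = treated/control OD570 × 100.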

U87MG cells = U87MG cells (Homo sapiens, UniProt P05106+P06756); experiment: Confocal cellular uptake of peptide-RhB conjugates; type: cell-based; settings: confocal imaging, incubation up to 4 h
Sequence of U87MG cells (P06756 31-1048): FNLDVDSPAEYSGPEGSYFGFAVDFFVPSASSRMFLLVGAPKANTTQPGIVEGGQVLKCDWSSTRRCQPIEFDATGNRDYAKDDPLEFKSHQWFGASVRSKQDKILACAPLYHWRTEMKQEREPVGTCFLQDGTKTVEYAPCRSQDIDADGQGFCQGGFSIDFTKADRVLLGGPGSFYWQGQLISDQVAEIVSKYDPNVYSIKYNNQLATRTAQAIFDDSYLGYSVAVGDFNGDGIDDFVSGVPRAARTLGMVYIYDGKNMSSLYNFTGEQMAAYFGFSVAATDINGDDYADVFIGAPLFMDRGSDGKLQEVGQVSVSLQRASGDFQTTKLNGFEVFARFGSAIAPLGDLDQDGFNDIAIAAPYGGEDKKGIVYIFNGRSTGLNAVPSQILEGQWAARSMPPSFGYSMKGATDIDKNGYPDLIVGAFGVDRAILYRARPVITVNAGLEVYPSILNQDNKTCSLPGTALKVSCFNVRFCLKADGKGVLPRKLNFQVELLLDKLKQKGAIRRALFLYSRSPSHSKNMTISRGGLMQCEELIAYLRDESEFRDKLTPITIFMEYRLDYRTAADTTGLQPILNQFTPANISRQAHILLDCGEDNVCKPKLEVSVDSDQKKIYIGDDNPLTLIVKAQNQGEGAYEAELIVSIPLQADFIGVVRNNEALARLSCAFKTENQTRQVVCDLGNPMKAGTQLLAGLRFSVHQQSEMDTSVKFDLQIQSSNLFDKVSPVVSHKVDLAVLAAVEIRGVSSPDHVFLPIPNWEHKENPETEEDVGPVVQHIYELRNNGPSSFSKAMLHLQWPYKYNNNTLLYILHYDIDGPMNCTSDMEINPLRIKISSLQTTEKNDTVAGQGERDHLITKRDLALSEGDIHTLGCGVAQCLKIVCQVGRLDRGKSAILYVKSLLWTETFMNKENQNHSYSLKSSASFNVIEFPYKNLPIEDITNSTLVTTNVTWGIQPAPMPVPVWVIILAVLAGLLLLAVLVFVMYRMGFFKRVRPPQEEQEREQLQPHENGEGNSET
Sequence of U87MG cells (P05106 27-788): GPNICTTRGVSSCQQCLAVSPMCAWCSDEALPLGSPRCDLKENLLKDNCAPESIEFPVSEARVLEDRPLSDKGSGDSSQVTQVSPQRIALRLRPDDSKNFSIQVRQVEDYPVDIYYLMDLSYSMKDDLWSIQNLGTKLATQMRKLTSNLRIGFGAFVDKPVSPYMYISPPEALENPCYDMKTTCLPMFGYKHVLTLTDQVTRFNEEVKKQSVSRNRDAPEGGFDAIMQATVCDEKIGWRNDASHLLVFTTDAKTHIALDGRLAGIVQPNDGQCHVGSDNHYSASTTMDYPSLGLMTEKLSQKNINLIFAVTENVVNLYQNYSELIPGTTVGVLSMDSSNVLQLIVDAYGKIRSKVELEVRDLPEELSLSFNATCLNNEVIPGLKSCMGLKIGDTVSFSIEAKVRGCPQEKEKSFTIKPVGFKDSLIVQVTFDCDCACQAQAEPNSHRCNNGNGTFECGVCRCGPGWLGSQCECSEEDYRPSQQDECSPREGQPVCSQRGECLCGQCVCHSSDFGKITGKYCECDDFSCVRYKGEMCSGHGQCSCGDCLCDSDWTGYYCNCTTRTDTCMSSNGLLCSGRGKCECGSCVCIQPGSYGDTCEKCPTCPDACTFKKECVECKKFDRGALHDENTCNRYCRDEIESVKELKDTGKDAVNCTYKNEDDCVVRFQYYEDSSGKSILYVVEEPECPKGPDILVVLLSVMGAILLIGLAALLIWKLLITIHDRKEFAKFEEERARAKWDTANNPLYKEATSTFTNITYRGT
How it was run: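 Cells were seeded on confocal dishes at 3×10^5 per well and left 24 h to attach. Cells were washed three times with PBS (pH 7.4), imaged by laser confocal microscopy, and uptake at 2 h was quantified as mean fluorescence intensity.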

[2] = system: p-FAK, p-PI3K, p-Ras in U87MG cells; experiment: Western blot of αvβ3 downstream signalling; type: cell-based, Human; settings: 64μg /mL for 48 h

Sequence of αvβ3 integrin (P06756 31-889): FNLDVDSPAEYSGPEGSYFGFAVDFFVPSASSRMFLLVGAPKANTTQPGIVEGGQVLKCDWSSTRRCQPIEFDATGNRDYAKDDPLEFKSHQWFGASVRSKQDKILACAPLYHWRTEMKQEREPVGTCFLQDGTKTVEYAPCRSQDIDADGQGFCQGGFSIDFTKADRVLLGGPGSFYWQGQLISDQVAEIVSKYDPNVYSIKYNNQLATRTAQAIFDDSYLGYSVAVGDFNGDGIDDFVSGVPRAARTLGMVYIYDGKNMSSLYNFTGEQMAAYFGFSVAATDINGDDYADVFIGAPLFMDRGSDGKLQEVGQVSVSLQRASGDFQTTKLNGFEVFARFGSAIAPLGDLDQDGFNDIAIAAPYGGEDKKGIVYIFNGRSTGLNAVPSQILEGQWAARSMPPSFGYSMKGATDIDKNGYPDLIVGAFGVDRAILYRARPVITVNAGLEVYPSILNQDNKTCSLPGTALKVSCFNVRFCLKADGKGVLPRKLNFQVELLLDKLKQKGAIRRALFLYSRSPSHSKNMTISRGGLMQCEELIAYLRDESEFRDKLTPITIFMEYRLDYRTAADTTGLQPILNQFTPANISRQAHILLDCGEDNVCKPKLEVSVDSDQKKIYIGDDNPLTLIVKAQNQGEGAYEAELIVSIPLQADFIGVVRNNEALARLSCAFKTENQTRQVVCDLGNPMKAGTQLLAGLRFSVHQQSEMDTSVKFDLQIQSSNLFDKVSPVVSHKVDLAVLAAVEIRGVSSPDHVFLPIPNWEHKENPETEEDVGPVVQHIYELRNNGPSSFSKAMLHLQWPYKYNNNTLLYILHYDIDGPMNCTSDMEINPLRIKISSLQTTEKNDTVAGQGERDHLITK
Sequence of αvβ3 integrin (P06756 891-1048): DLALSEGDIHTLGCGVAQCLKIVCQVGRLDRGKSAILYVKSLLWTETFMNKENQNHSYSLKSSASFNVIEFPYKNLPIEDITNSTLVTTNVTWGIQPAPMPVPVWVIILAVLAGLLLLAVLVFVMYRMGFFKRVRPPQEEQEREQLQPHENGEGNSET
Sequence of αvβ3 integrin (P05106 27-788): as the sequence (P05106 27-788) above

CSCC[C@H](NC(=O)[C@H](CC(N)=O)NC(=O)[C@@H](CCCNC(=N)N)NC(=O)[C@H](Cc1c[nH]c2ccccc12)NC(=O)[C@@H](N)CCCNC(=N)N)C(=O)O [RWrNM] (H-RW[dR]NM-OH)
Kd (αvβ3 integrin): 8.61 ± 1.35 nM

COc1cccc2c1C(=O)c1c(O)c3c(c(O)c1C2=O)C[C@@](O)(C(=O)CO)C[C@@H]3O[C@H]1C[C@H](N)[C@H](O)[C@H](C)O1 [Dox, doxorubicin]
survival rate (in words) (U87MG-tumor-bearing mice; 15-day treatment): lowest survival rate | body weight (U87MG-tumor-bearing mice; 15-day treatment, dose 5mg/kg of Dox): continual decrease in body weight | histopathology (H&E) toxicity in organs (U87MG-tumor-bearing mice; after the 15-day treatment): obvious cardiotoxicity and hepatotoxicity

CC(=O)O[C@H]1C(=O)[C@@]2(C)[C@H]([C@H](OC(=O)c3ccccc3)[C@]3(O)C[C@H](OC(=O)[C@H](O)[C@@H](NC(=O)c4ccccc4)c4ccccc4)C(C)=C1C3(C)C)[C@]1(OC(C)=O)CO[C@@H]1C[C@@H]2O [PTX]
cell migration compared with the controls [1]: strong inhibition on cell migration

CCN(CC)c1ccc2c(-c3ccccc3C(=O)O)c3ccc(=[N+](CC)CC)cc-3oc2c1 [RhB, Rhodamine B]
cellular uptake (RhB fluorescence) (U87MG cells): no fluorescence was observed

CCN(CC)CCNC(=O)c1c(C)[nH]c(/C=C2\C(=O)Nc3ccc(F)cc32)c1C [Sunitinib]
cell migration compared with the controls [1]: strong inhibition on cell migration

N=C(N)NCCC[C@H](N)C(=O)N[C@@H](Cc1c[nH]c2ccccc12)C(=O)N[C@H](CCCNC(=N)N)C(=O)O [RWr] (H-Arg-Trp-[dR]-OH)
Kd (αvβ3 integrin): 33.6 ± 4.56 nM

N=C(N)NCCC[C@@H]1NC(=O)[C@H](CCCCN)NC(=O)[C@@H](Cc2ccc(O)cc2)NC(=O)[C@H](CC(=O)O)NC(=O)CNC1=O [c(RGDyK)]
levels of phosphorylated signalling proteins [2]: decreased the levels of p-FAK, p-PI3K, and p-Ras proteins | cell migration compared with the controls [1]: obvious decrease in cell migration
